Results reported in ChEMBL document CHEMBL2203050, “Synthesis, evaluation and structure-activity relationships of triazine dimers as novel antiviral agents” (Bioorg Med Chem Lett, 2012).
Active and inactive are the calls of the source. The calls are words filed in the database; no cut-off is given here.

Tests used:
[1] = Cytotoxicity against human TZM-b1 cells; assay type: cell-based
[2] = Selectivity index, ratio of CC50 for human TZM-b1 cells to EC50 for HIV1; assay type: toxicity, cell-based; settings: read-out: Ratio CC50/EC50
[3] = test system: Human immunodeficiency virus 1; test: Antiviral activity against HIV1 infected in human TZM-b1 cells; assay type: functional, organism-based; settings: Human immunodeficiency virus 1, TZM-b1
[4] = test system: Human immunodeficiency virus 1; test: Antiviral activity against HIV1 harboring reverse transcriptase VI829 mutant; assay type: functional, organism-based
[5] = test system: Human immunodeficiency virus 1; test: Ratio of EC50 for HIV1 harboring reverse transcriptase VI829 L100I, K103N mutant to EC50 for wild type HIV1 VI829
[6] = test system: Human immunodeficiency virus 1; test: Antiviral activity against HIV1 assessed as inhibition of viral p24 antigen production treated every 1 hr for 12 hrs by ELISA based time-of-drug addition assay; assay type: functional, organism-based
Procedure, shortened: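 TZM-bl cells (2 × 10⁴ per well) were infected with virus at 0.4 MOI, with or without compound, for 1 h. Unbound virus was washed off and fresh medium was added, with or without compound. Compound at 50–500 × EC₅₀ was then added each hour over 12 h. p24 was measured by in-house antigen-capture ELISA at 24 h, giving a single replication round. Cells plus medium and cells plus virus served as controls.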

[7] = test system: Human immunodeficiency virus 1; test: Ratio of EC50 for HIV1 Ba-L harboring reverse transcriptase V106A mutant to EC50 for wild type HIV1 Ba-L; assay type: functional
[8] = test system: Human immunodeficiency virus 1; test: Antiviral activity against HIV1 harboring reverse transcriptase VI829 L100I, K103N mutant; assay type: functional, organism-based
[9] = test system: Human immunodeficiency virus 1; test: Antiviral activity against HIV1 harboring reverse transcriptase VI829/Y181C mutant; assay type: functional, organism-based
[10] = test system: Human immunodeficiency virus 1; test: Antiviral activity against wild type HIV1 Ba-L; assay type: functional, organism-based; settings: Human immunodeficiency virus 1, Ba-L
[11] = test system: Human immunodeficiency virus 1; test: Antiviral activity against HIV1 Ba-L harboring reverse transcriptase V106A mutant; assay type: functional, organism-based; settings: Human immunodeficiency virus 1, Ba-L
[12] = test system: Human immunodeficiency virus 1; test: Ratio of EC50 for HIV1 harboring reverse transcriptase VI829/Y181C mutant to EC50 for wild type HIV1 VI829

With Cc1cc(C)c(Nc2nc(Nc3ccc(C#N)cc3)nc(Nc3ccc(Nc4nc(Nc5ccc(C#N)cc5)nc(Nc5c(C)cc(C)cc5C)n4)cc3)n2)c(C)c1 the CC50 [1] was > 100 µM, the selectivity ratio [2] was > 588 and the EC50 [3] was 0.17 µM.

For Cc1cc(C)c(Nc2ccnc(Nc3ccc(C#N)cc3)n2)c(C)c1 [DAPIVIRINE], the EC50 [4] was 0.002 µM, the “Ratio EC50” value [5] was >500 and the inhibition [6] was “Active”. For the same molecule, the “Ratio EC50” value [7] was 1.3, the EC50 [8] was > 1 µM and the CC50 [1] was 2.88 µM. For the same molecule, the selectivity ratio [2] was 1440, the EC50 [9] was 0.0108 µM and the EC50 [10] was 0.002 µM. The EC50 [11] was 0.0025 µM and the “Ratio EC50” value [12] was 5.4.
